From PubChem BioAssay
This excerpt belongs to a sample that is enriched for hits.
UPR XBP1 act = activators of adaptive XBP1 UPR arm, primary screen, cell-based, CHO-XBP1 luciferase reporter, luminescence, uHTS. activation, % at 20 µM. IRE1-XBP1 UPR activation; percent of tunicamycin response, DMSO as zero. actives 0.33% (n = 330,000);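 active = versus positive control, 20 µM dose yields 30% or more activation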;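 also: 100% = tunicamycin at 10 µg/mL and 0% = DMSO only wells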
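Test system: CHO-XBP1 luciferase reporter cells | Buffer or medium: Serum-containing F12 medium, 10% FBS | Schedule: 6 h compound exposure at 37 °C, 5% CO2 | Detection: Steady-Glo luciferase glow luminescence, 10 min after reagent addition | Read-out basis: Activation, % of tunicamycin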
CHOP inhibitor = inhibitors of CHOP promoter induction, primary screen, cell-based, unfolded protein response, luciferase reporter. CHO-K1 CHOP-promoter luciferase, tunicamycin-induced, 15-18 h. inhibition, % at 10 µM. actives 3.8% (n = 220,000);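 active = compounds that reduced the stress-induced luciferase reporter signal by more than about 70% of percent inhibition, limit read from the data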;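 also: 0% = tunicamycin plus vehicle and 100% = wells without tunicamycin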
UCH37 inh = inhibitors of human UCH37 deubiquitinase, primary screen, biochemical, Ub-AMC cleavage, fluorescence; Ubiquitin carboxyl-terminal hydrolase isozyme L5 (Homo sapiens), Q9Y5K5; purified proteasome/UCH37; inhibition, % (concentration not given with the values); actives 0.33% (n = 330,000); AID 588478, 2011;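 active = mean inhibition over replicate wells above about 20%, limit read from the data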;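 also: 0% = compound-free wells with enzyme and 100% = wells lacking proteasome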
Target sequence (Q9Y5K5 whole entry, looked up): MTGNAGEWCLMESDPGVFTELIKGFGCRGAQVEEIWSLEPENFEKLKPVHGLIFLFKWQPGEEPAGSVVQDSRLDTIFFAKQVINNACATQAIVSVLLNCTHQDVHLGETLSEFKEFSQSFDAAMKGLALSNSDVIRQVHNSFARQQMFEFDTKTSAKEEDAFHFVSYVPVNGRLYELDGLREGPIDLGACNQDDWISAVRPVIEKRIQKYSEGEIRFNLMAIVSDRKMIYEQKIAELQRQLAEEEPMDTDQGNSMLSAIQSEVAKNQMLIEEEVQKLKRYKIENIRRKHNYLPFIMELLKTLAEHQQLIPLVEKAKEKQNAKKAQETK
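assay system = human UCH37 enzyme supplied as purified proteasome complex | amount = proteasome at 0.15 nM in the dispensed enzyme solution | schedule = 30 min compound-proteasome preincubation then 25 min substrate reaction, room temperature | measured by = fluorescence, ex 355 nm, em 460 nm | benchmarks = no-proteasome wells (full inhibition) and compound-free wells (no inhibition)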
Fh CTSL1 inh = Fasciola hepatica cathepsin L1 inhibitors, primary screen, counter-screen for PFM18AAP inhibitor project, biochemical, QFRET, fluorogenic peptide substrate. recombinant F. hepatica cathepsin L1, Z-Leu-Arg-MCA fluorescence. inhibition, % at 5.96 µM. actives 0.49% (n = 300,000). AID 1906, 2009;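 active = inhibition above the mean of all tested compounds plus 3 SD, set per screening campaign, cut at about 17% in these data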;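 also: 0% = plate median of test compound wells and 100% = 1 µM Z-Phe-Ala-diazomethylketone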
CHOP UPR activ = activators of apoptotic CHOP UPR arm, primary screen, cell-based, CHO-CHOP luciferase reporter, luminescence, uHTS | UPR activation; percent of tunicamycin response over DMSO baseline | AID 449763, 2010 | activation, % at 10 µM | actives 0.34% (n = 330,000);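 active = at 10 µM dose, activation of 40% or more, normalized to positive control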;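 also: 100% = tunicamycin at 10 µg/mL and 0% = DMSO alone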
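measured by = luciferase luminescence | assay system = CHO-CHOP cells, stable luciferase reporter of PERK-eIF2a-CHOP signalling | amount = 500 reporter cells seeded per well | timing = 6 h compound exposure at 37 °C after overnight seeding | controls = positive tunicamycin 10 µg/mL, negative DMSO alone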
CHOP UPR conf = activators of apoptotic CHOP UPR arm, confirmation, cell-based, CHO-CHOP luciferase reporter, single concentration | activation, % at 10 µM | CHO-CHOP cells, CHOP-luciferase reporter luminescence; percent of tunicamycin response, DMSO as zero | actives 64% (n = 1,000) | shares compounds with CHOP UPR activ; in the data active = activation above about 33%;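 also: 0% = DMSO wells and 100% = tunicamycin 10 µg/mL wells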
UPR XBP1 confirm = IRE1-XBP1 UPR arm activators, confirmation, cell-based, CHO-XBP1 luciferase reporter, luminescence, single concentration; shares compounds with UPR XBP1 act; AID 485299, 2010; actives 63% (n = 1,000); activation, % at 20 µM;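 active = reporter signal at least 30% of the positive control's activation in two or more of four replicate wells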;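 also: plate controls were DMSO negative control for no effect and tunicamycin 10 µg/mL positive control for full effect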
UCH37 reconfirm = retest of human UCH37 deubiquitinase inhibitors, confirmation, biochemical, Ub-AMC cleavage rate, fluorescence; AID 624100, 2012; Proteasome-bound UCH37; actives 27% (n = 480); shares compounds with UCH37 inh; inhibition, % at 20 µM;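 active = average inhibition over replicates above about 50%, so the earlier screening hit is confirmed, limit read from the data; inactive = the rest, counted as false positives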;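 also: based on cleavage rate fitted by regression over a 30 min kinetic read; 0% = proteasome plus Ub-AMC and 100% = Ub-AMC without proteasome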
The depositor's hits bear a star; . = no result given.

SMILES | UPR XBP1 act | CHOP inhibitor | UCH37 inh | Fh CTSL1 inh | CHOP UPR activ | CHOP UPR conf | UPR XBP1 confirm | others
COc1ccc(N2CCN(Cc3cc(=O)oc4cc(-c5ccccc5)c(O)cc34)CC2)cc1 | 107* | 23 | 5 | 1 | 116* | 83* | 78*
CCOc1ccc2nc3cc(NCc4ccc(OC)cc4)ccc3c(N)c2c1 | 4 | . | -63 | 9 | 71* | 1 | .
Cc1ccc2nc(-c3ccc(O)c(O)c3)cn2c1 | 1 | . | . | -1 | 155* | 61* | .
CCN(CC)c1ccc(C(=O)OCC(=O)Nc2cc3oc4ccccc4c3cc2OC)cc1 | 178* | -1 | -26 | -11 | 55* | 30 | 121*
CC(CCc1ccccc1)NC(=O)c1ccccc1 (stereo unspecified) | 2 | 22 | -2 | 1 | -3 | . | .
CN=c1scc(-c2cccs2)n1/N=C/c1ccc(O)c(O)c1O | -6 | -3 | . | 3 | 18 | . | .
CCOc1cc(C=NNc2nncc(-c3ccccc3)n2)ccc1O | . | . | 6 | . | . | . | .
Cc1ccc(Sc2c([N+](=O)[O-])c(=O)n(C)c3ccccc23)cc1 | 1 | . | 5 | 4 | 101* | 99* | .
Cc1nc2ccccn2c1C(=O)NN=Cc1cc(C)n(-c2ccc(Br)cc2)c1C | . | . | -7 | . | . | . | .
CCc1cc2c(=O)c(-c3cnn(-c4ccccc4)c3)c(C)oc2cc1OCC(=O)Nc1cccc(C)c1 | 75* | 94* | 1 | 1 | 148* | 78* | 121*
C=C1C(=O)C=C[C@]2(C)C[C@@H]3OC(=O)[C@](C)(O)[C@H]3C[C@@H]12 | 3 | 36 | . | -4 | 59* | 56* | .
CC(=O)N(C)C1=C(O)c2ccccc2C(=O)C1=O | 0 | 23 | 9 | 0 | 1 | . | .
O=C(Nc1nc2ccccc2s1)c1ccc([N+](=O)[O-])o1 | 3 | . | 3 | 6 | 73* | 8 | .
Cc1ccc(C=NNC(=O)c2cc(C)oc2C)o1 | . | . | -2 | . | . | . | .
O=C(C[C@H]1C[C@H](C(=O)N2CCCCC2)[C@@]2(CCc3ccccc3)c3[nH]c4cc(-c5ccco5)ccc4c3CCN2C1=O)NCCC1=CCCCC1 | 0 | . | -37 | . | 3 | . | .
COc1ccc2c(c1)NC(c1cc(Cl)cc(Cl)c1O)c1cccn1-2 (stereo unspecified) | 49* | 30 | 4 | . | 6 | . | 57*
Cn1nnnc1N=NC(=NNc1ccccc1)c1ccccc1 | . | . | 3 | . | . | . | .
Cc1cccc2sc(NC(=O)c3cc(S(=O)(=O)N(C)C)ccc3N3CCCC3)nc12 | 55* | 43 | 4 | 0 | 63* | 47* | 78*
O=C1C=C(N2CCCCC2)c2ccccc2C1=O | 10 | . | 90* | 92* | 76* | 25 | . | UCH37 reconfirm=147*
CCOC(=O)/C(=C\c1ccccc1)C(=O)c1cc(C(C)=O)c(Nc2ccccc2)s1 | 60* | . | 1 | 2 | 139* | 191* | 41*
CC(CC(=O)Nc1ccc(Cl)c(C(F)(F)F)c1)=NNC(N)=S | . | . | 4 | . | . | . | .
CCOC(=O)c1cc(NC(=O)c2ccc(Cl)cc2)c(=O)n2c1oc1ccc(Cl)cc12 | 39* | 16 | -119 | -1 | 70* | 8 | 45*
CSc1nc(C)cc(SCC(=O)NN=Cc2ccccc2)n1 | . | . | 3 | . | . | . | .
NC(=O)c1cccc2c3c([nH]c12)CCCC3 | -1 | -6 | 0 | 4 | 0 | . | .
Cc1cc(C)nc(N=C(N)Nc2ccc(S(N)(=O)=O)cc2)n1 | . | . | 1 | . | . | . | .
SMILES | UPR XBP1 act | CHOP inhibitor | UCH37 inh | Fh CTSL1 inh | CHOP UPR activ | CHOP UPR conf | UPR XBP1 confirm | others
COc1ccc(C2c3ccc4ccccc4c3Oc3ncn(CCCN(C)C)c(=N)c32)cc1 (stereo unspecified) | 55* | . | . | -7 | 76* | 37* | 60*
Cc1cccc(C(=O)N(c2ccccn2)C(C)c2ccco2)c1 (stereo unspecified) | 1 | -4 | -1 | -6 | 1 | . | .
O=C(O)c1ccc(NN=Cc2ccncc2)cc1 | . | . | 14 | . | . | . | .
Cn1cc([N+](=O)[O-])c(C(=O)NN=Cc2ccncc2)n1 | . | . | 1 | . | . | . | .
CCc1nnc(NC(=O)CSc2nc(-c3ccccc3)cc(-c3ccc(OC)cc3)c2C#N)s1 | 58* | 45 | -108 | -2 | 93* | 105* | 26
COc1ccc(C=NNC(=O)c2ccccc2)cc1COc1ccccc1 | . | . | 3 | . | . | . | .
CCNC(=O)C(=O)NN=Cc1cc([N+](=O)[O-])ccc1O | . | . | 5 | . | . | . | .
CCOC(=O)c1ccc(N=C2C(=S)N(c3ccc(C(=O)OCC)cc3)C(=N)N2/N=C/c2ccccc2)cc1 | 10 | 43 | . | 10 | 53* | 37* | .
Cn1c(=O)c2c(SCC(=O)Nc3ccccc3F)nc(-c3ccccc3F)nc2n(C)c1=O | 355* | . | 0 | -2 | 55* | 101* | 73*
COc1ccccc1CC(=O)Nc1ccc(-c2noc(COc3ccc(Cl)c(C)c3)n2)cc1 | 31* | -12 | 6 | -1 | 6 | . | 8
O=c1oc(CCCO)cc2ccc(/C=C/c3cccc([N+](=O)[O-])c3)cc12 | 78* | . | 1 | . | 76* | 10 | 33*
Nc1nc(Nc2cccc(F)c2)nc2ccccc12 | 40* | 21 | -37 | 1 | 19 | . | 42*
COC(=O)c1ccc(-n2c(C)cc(C(=O)CCl)c2C)cc1 | 74* | 90* | 9 | 15 | 502* | 268* | 16
